EBNA-1 inh = blocks EBNA-1 binding to DNA | AID 1950 | EBNA-1 DNA binding, fluorescence polarization | actives 0.34% (n = 300,000) | inhibition, % at 14.8 µM; in the data active means inhibition above about 28%
HCV core dimer = HCV core protein dimerization inhibition; TR-FRET GST/Flag-core106 dimerization, 1536-well; inhibition, % at 5 µM; actives 0.33% (n = 300,000); AID 1899;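 active means inhibition above the mean of all tested compounds plus 3 SD, set per screening campaign, cut at about 45% in these data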
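test system = GST/Flag-tagged HCV core106 proteins | probe or stimulus = Eu donor and XL665 acceptor anti-tag antibodies | times = compound-protein-antibody incubation 4 h at 22.5 °C | signal = TR-FRET, excitation 340 nm, emission 617 and 671 nm | measure = percent inhibition of core106 dimerization signal | controls = wells lacking GST-core106 and wells with excess unlabelled core106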
HCV NS3 hel inh = inhibitors of Hepatitis C virus NS3 helicase | inhibition, % at 10.9 µM | AID 1800 | NS3 helicase DNA unwinding, Cy5 molecular beacon fluorescence | actives 0.56% (n = 290,000);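 active means inhibition above the mean of all tested compounds plus 3 SD, set per campaign, cut at about 35% in these data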;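 further: 0% = DMSO wells and 100% = thioflavine S control wells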
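Assay system – hepatitis C virus NS3 helicase domain fragment enzyme · Buffer or medium – MOPS pH 6.5, MgCl2, DTT, Tween20, BSA · Reagent – Cy5/quencher beacon DNA duplex and ATP to start · Compound – single 10.9 µM dose · Timing – 1 h at 25 °C · Technique – Cy5 beacon fluorescence read at start and 1 h · Measure – % inhibition of unwinding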
ZTA counter = blocks Epstein-Barr virus ZTA, an EBNA-1 counter-screen; ZTA-DNA binding, fluorescence polarization; inhibition, % at 11 µM; actives 0.15% (n = 320,000); AID 2234; in the data active means inhibition above about 33%
Target sequence (P03206 whole entry, looked up): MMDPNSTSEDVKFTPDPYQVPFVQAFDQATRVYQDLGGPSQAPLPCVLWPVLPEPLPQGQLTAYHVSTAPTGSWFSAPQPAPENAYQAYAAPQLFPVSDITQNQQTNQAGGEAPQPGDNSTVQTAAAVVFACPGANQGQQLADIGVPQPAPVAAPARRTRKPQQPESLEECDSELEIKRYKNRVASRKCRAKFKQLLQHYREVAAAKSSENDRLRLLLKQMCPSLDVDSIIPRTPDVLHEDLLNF
* hit, by the source's call; · = not tested or not shown. Shown are actives, neighbours in structure and some others; about 1.2% of the full set was active somewhere.

SMILES | EBNA-1 inh | HCV core dimer | HCV NS3 hel inh | ZTA counter
COc1ccc(/C=C2\CN(Cc3ccccc3)C/C(=C\c3ccc(OC)cc3OC)C2=O)c(OC)c1 | -12 | 49* | -64 | 5
CC1(C)CC(=O)C=C(C(=O)N2CCCC(C(=O)c3cccc(Cl)c3)C2)O1 (stereo not drawn) | 6 | 4 | 8 | -7
Nc1c(C(=O)Nc2ccc(S(=O)(=O)N3CCCC3)cc2)sc2nc3ccc(OC(F)(F)F)cc3cc12 | 4 | 63* | 12 | -6
Cc1cc(S(=O)(=O)Nc2c(NC3CCCCC3)c3ccccc3oc2=O)ccc1F | 15 | 6 | 5 | 4
COCCN(C(=O)CSc1nnc(-c2ccccc2F)o1)c1c(N)n(CC(C)C)c(=O)[nH]c1=O | 11 | -8 | · | 10
O=C(Nc1cccc(S(=O)(=O)N2CCOCC2)c1)c1c2c(nc3ccccc13)CCC2 | 13 | 74* | 10 | 6
CC1(C)NC(=O)N(CC(=O)OCC(=O)c2ccc(F)cc2)C1=O | 102* | -14 | · | 1
c1ccc(COc2cccc(CN3CCc4ccccc4C3)c2)cc1 | -18 | -4 | -16 | -21
Nc1ccc2nc(SCC(=O)Nc3ccc(N4CCOCC4)c(Cl)c3)sc2c1 | -4 | 6 | -6 | -1
CCOC(=O)c1nn(-c2ccccc2C)c2nc(-c3ccc(Cl)cc3)c(C#N)c(=O)n12 | -8 | 56* | 2 | -2
CCn1c2ccccc2c2cc(/C=N/NC(=O)c3cccc(C)c3)ccc21 | -2 | 48* | 1 | -3
CCOC(=O)c1c(-c2ccco2)csc1NC(=O)CSc1nnc(N)s1 | 7 | 48* | 32 | 12
COC(=O)c1c(C)oc2ccc(N(C(=O)Oc3ccccc3)S(=O)(=O)c3ccc(Cl)c([N+](=O)[O-])c3)cc12 | -3 | 64* | 8 | 13
CC(=O)c1cccc(NC(=O)Nc2cc3sccc3n2C)c1 | 2 | 51* | -6 | -18
Cc1ccc2oc(-c3ccc(C)c(NC(=S)NC(=O)c4cccs4)c3)nc2c1 | 29* | 3 | 10 | -12
COc1ccc(/C=N/NS(=O)(=O)c2ccc(F)cc2)cc1COc1cc(F)ccc1[N+](=O)[O-] | 10 | 48* | -1 | 5
COc1ccc(-c2ccnc3nc(-n4cccc4)nn23)cc1 | 8 | 13 | -5 | -8
CCOC(=O)c1c(NC(=O)COC(=O)CC(NC(C)=O)c2ccccc2)sc(C(=O)NC)c1C (stereo not drawn) | -5 | -2 | · | -24
COc1ccc(-c2nn(CCC(=O)O)cc2CCC(=O)O)cc1 | 1 | -5 | 5 | -23
COc1ccc(-c2cn(CCO)nc2-c2ccc(OC)cc2)cc1 | 5 | -2 | -23 | 5
COc1ccc(OC)c(S(=O)(=O)CC(=O)c2cc3ccc(OC)cc3oc2=O)c1 | 8 | 62* | 27 | 13
COc1ccc(OC)c(-c2cc(C(=O)NCc3ccc(Cl)cc3)no2)c1 | 30* | 4 | 1 | 21
O=c1oc(-c2ccccc2)nc2sc3c(c12)CCC3 | 1 | 59* | 4 | -8
O=C(NC1CCCC1)C(c1ccncc1)N(CC1CCCO1)C(=O)Cn1nnc(-c2cccs2)n1 (stereo not drawn) | -3 | 3 | -21 | 9
O=C(Cn1cnc2ccccc21)Nc1ccc2c(c1)OCCCO2 | · | · | · | -9
SMILES | EBNA-1 inh | HCV core dimer | HCV NS3 hel inh | ZTA counter
CCOC(=O)C1(CCOc2ccccc2)CCN(C(=O)CCSC)CC1 | -1 | 7 | -8 | 37*
CCOC(=O)C1=C(CSc2nc3c(cc2C#N)CN(C)CC3)OC(N)=C(C#N)C1c1ccccc1 (stereo not drawn) | 4 | 52* | -51 | -3
Cc1cc(Cl)ccc1NC(=O)CN1C(=O)NC2(CCCc3ccccc32)C1=O (stereo not drawn) | 8 | -2 | · | -5
COCCCn1c(=O)/c(=C\c2ccccc2OC(F)F)s/c1=C(/C#N)C(=O)NC(C)C | 5 | -1 | -16 | -7
COc1ccccc1/C=N/NC(=O)C1=NNC(c2ccccc2)(c2ccccc2)C1 | 10 | 54* | 6 | -18
O=C(NC(c1cccnc1)C(F)(F)F)c1cc(COc2ccc3c(c2)CCCC3)on1 (stereo not drawn) | 11 | 4 | -5 | 13
COc1ccc([N+](=O)[O-])cc1NCc1cccnc1 | 4 | -4 | 15 | -10
COc1ccc(-c2cc(C(=O)N/N=C/c3ccc4c(c3)OCO4)c3ccccc3n2)c(OC)c1 | -5 | 31 | -8 | 1
COc1ccc2[nH]c(=O)c(CN(Cc3nnnn3Cc3ccco3)C3CCCCC3)cc2c1 | -9 | 19 | 42* | 3
C/C=C\C=C\C(=O)Nc1cccc(C2=NOC3(C2)C[C@H](C(N)=O)N(C(=O)c2ccccc2C(=O)c2ccccc2)C3)c1 (stereo partly drawn) | 8 | 50* | · | 7
COc1ccccc1CNC(=O)CS(=O)(=O)c1ccc(C)cc1 | 2 | -4 | 3 | 8

Screening data from PubChem BioAssay.
